Data as given in ChEMBL document CHEMBL1135805 (J Med Chem, 2002).

Legend:
Breast cancer cell line [1] = experiment: Concentration that reduces the difference in reversal of DOX accumulation between MDA-435/LCC6 and MDA-435/LCC6-MDRI cells by 50%.; type: functional, cell-based; conditions: Homo sapiens
Procedure, shortened: (§1)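 They were then given test compound at five concentrations plus DOX (4 μM) or [³H] VBL (5 nM) for 3 h, in triplicate, and washed with ice-cold 0.15 M NaCl. DOX was extracted in 20% TCA and read by fluorescence (ex 500/em 580 nm); VBL was counted by scintillation. Values were corrected for cell number. EC50 is the concentration halving the accumulation difference between the two lines, interpolated from dose-response curves. […] Mean ± SE, ≥3 experiments.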

Breast cancer cell line [2] = experiment: Concentration that reduces difference in reversal of [3H]VBL accumulation between MDA-435/LCC6 and MDA-435/LCC6-MDRI cells by 50%; type: functional, cell-based; conditions: Homo sapiens
Procedure, shortened: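 They were then given test compound at five concentrations plus DOX (4 μM) or [³H] VBL (5 nM) for 3 h, in triplicate, and washed with ice-cold 0.15 M NaCl. Values were corrected for cell number. EC50 is the concentration halving the accumulation difference between the two lines, interpolated from dose-response curves. Mean ± SE, ≥3 experiments.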

[3] = Growth inhibitory activity on MDA-435/LCC6 ([…]) human breast cancer cells.; type: functional, cell-based; conditions: Cancer cell lines
Procedure, shortened: (§2)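 MDA435/LCC6 (Pgp-negative) and MDA435/LCC6^MDR1 (Pgp-positive) cells were plated 24 h, then exposed 5 days to test agents at a range of concentrations in growth medium. Cells were fixed and stained with 0.5% crystal violet in 25% methanol, and dye was eluted in 0.1 M sodium citrate/25% methanol and read at 540 nm. […] Mean ± SE, ≥3 experiments.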

[4] = Effect on reversal of DOX accumulation in MDA-435/LCC6 (Pgp-negative) cells.; type: functional; conditions: Homo sapiens
Procedure, shortened: (§3)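 Test compound at five concentrations was added with DOX (4 μM) or [³H] VBL (5 nM) for 3 h, in triplicate. Cells were washed in ice-cold 0.15 M NaCl. DOX was measured fluorometrically after TCA extraction and VBL by scintillation, both normalized to cell number. Pgp-specific EC50 values were corrected for these effects.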

Breast cancer cell line [5] = experiment: Potency relative to progesterone in reducing the difference in reversal of DOX accumulation between MDA-435/LCC6 and MDA-435/LCC6-MDRI cells; type: functional, Homo sapiens; procedure, shortened: as §1
[6] = Potency relative to progesterone in reversing of [3H]- VBL accumulation in MDA-435/LCC6 (Pgp-negative) cells.; type: functional, Homo sapiens; procedure, shortened: as §3
[7] = Growth inhibitory activity on MDA-435/LCC6-MDRI ([…]) human breast cancer cells.; type: functional, cell-based; conditions: Cancer cell lines; procedure, shortened: as §2
[8] = Potency relative to progesterone in reversing of DOX accumulation in MDA-435/LCC6 (Pgp-negative) cells.; type: functional, Homo sapiens; procedure, shortened: as §3
[9] = Effect on reversal of [3H]- VBL accumulation in MDA-435/LCC6 (Pgp-negative) cells.; type: functional; conditions: Homo sapiens; procedure, shortened: as §3
Breast cancer cell line [10] = experiment: Ratio of effect of compound on VBL accumulation (antiPgp activity) to its intrinsic cellular toxicity;; type: functional, Homo sapiens
Breast cancer cell line [11] = experiment: Ratio of effect of compound on DOX accumulation (antiPgp activity) to its intrinsic cellular toxicity;; type: functional, Homo sapiens
Procedure, shortened: (§4)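 Ratio IC50/EC50 of crystal violet cytotoxicity (5-day exposure) IC50 to the EC50 for DOX or [³H] VBL accumulation (3 h, 4 μM DOX or 5 nM VBL) in MDA435/LCC6 and MDA435/LCC6^MDR1 cells. Where no IC50 was reached, the highest non-toxic concentration tested, limited by solubility, was used.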

Breast cancer cell line [12] = experiment: To estimate the extent of resistance conferred by Pgp, the ratio of IC50 in MDA-435/LCC6-MDR1 and MDA-435/LCC6 cells (relative resistance of Pgp-positive cells) was used; type: functional, Homo sapiens
Procedure, shortened: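 Retrovirally MDR1-transduced MDA435/LCC6^MDR1 and parental MDA435/LCC6 cells, 24 h after plating, exposed 5 days to graded agent concentrations. Fixed/stained with 0.5% crystal violet in 25% methanol, dye extracted in 0.1 M sodium citrate/25% methanol, A540. IC50 = concentration halving cell density versus untreated, interpolated.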

Breast cancer cell line [13] = experiment: Potency relative to progesterone in reducing the difference in reversing of [3H]VBL accumulation between MDA-435/LCC6 and MDA-435/LCC6-MDRI cells; type: functional, Homo sapiens; procedure, shortened: as §1
[14] = biological target: ATP-dependent translocase ABCB1 (Homo sapiens, UniProt P08183); experiment: TP_TRANSPORTER: reversal of Vinblastine accumulation (Vinblastine: 0.005 uM) in MDA435/LCC6 MDR1 cells; type: functional, cell-based, MDA-MB-435/LCC6 MDR1
Procedure, shortened: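 VBL (5 nM) with test compound at five concentrations, in triplicate. Cells were rinsed with ice-cold 0.15 M NaCl and PBS, dried, trypsinized, and counted by scintillation; accumulation was corrected for cell number.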

Breast cancer cell line [15] = experiment: Ratio of effect of compound on VBL accumulation (antiPgp activity) to its intrinsic cellular toxicity; type: functional, Homo sapiens; procedure, shortened: as §4
[16] = Growth inhibitory activity on MDA-435/LCC6 ([…]) human breast cancer cells; type: functional, cell-based; conditions: Cancer cell lines
Procedure, shortened: (§5)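 Cells exposed 24 h after plating to test agents at several concentrations for 5 days. Crystal violet (0.5% in 25% methanol) fix/stain, dye extracted in 0.1 M sodium citrate/25% methanol, absorbance at 540 nm as percent of untreated controls.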

[17] = Growth inhibitory activity on MDA-435/LCC6-MDRI ([…]) human breast cancer cells; type: functional, cell-based; conditions: Cancer cell lines; procedure, shortened: as §5
[18] = Potency relative to progesterone in reversing of DOX accumulation in MDA-435/LCC6 (Pgp-negative)cells; Not determined; type: functional, Homo sapiens
Breast cancer cell line [19] = experiment: Ratio of effect of compound on DOX accumulation (antiPgp activity) to its intrinsic cellular toxicity; type: functional, Homo sapiens; procedure, shortened: as §4
Breast cancer cell line [20] = experiment: Concentration that reduces the difference in reversal of DOX accumulation between MDA-435/LCC6 and MDA-435/LCC6-MDRI cells by 50%; type: functional, cell-based; conditions: Homo sapiens
Procedure, shortened: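 Ice-cold NaCl wash, overnight 20% TCA extraction at 4 °C in dark, fluorescence ex 500/em 580 nm against DOX standard curve, normalized to cell number.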

Sequence of ATP-dependent translocase ABCB1 (P08183 whole entry): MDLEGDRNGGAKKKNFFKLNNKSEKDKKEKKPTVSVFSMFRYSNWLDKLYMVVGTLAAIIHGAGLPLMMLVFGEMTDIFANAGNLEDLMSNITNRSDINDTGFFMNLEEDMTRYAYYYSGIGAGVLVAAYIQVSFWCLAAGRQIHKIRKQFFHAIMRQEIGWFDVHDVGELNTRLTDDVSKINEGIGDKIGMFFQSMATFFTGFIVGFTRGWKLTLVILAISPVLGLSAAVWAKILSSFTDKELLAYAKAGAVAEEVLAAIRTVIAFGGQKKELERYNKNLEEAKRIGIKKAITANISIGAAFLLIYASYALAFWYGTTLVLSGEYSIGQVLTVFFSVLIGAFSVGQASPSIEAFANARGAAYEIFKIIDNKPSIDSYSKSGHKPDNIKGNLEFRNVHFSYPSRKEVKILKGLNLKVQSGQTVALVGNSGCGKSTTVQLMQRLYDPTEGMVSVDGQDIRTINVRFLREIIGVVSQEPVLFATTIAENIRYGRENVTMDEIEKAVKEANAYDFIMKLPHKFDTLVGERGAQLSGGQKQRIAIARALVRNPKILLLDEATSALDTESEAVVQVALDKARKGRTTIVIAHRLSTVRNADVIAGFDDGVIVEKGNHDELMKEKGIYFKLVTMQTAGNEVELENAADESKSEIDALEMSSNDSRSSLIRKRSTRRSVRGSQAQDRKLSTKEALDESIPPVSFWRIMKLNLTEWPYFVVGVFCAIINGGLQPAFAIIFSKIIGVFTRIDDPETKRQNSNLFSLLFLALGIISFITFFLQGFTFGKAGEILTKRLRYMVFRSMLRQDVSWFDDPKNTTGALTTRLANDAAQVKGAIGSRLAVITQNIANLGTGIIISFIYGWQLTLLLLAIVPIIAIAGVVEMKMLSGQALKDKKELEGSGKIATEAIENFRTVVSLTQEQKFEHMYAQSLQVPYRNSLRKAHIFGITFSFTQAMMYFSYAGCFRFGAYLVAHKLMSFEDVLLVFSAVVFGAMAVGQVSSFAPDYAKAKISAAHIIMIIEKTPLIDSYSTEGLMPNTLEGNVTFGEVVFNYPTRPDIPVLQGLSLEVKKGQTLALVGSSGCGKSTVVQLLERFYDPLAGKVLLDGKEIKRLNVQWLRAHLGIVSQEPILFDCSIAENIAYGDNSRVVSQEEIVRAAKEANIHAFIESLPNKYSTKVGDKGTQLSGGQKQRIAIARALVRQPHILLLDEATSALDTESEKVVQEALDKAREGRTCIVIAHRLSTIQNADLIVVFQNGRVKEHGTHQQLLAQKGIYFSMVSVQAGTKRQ

SMILES | EC50 (Breast cancer cell line [1]) | EC50 (Breast cancer cell line [2]) | IC50 [3] | EC50 [4] | Relative potency (Breast cancer cell line [5]) | Relative potency [6] | IC50 [7] | Relative potency [8] | EC50 [9] | Ratio (Breast cancer cell line [10]) | Ratio (Breast cancer cell line [11]) | Relative resistance (Breast cancer cell line [12]) | Relative potency (Breast cancer cell line [13]) | EC50 [14] | Ratio (Breast cancer cell line [15]) | IC50 [16] | IC50 [17] | Relative potency [18] | Ratio (Breast cancer cell line [19]) | EC50 (Breast cancer cell line [20])
CC(=O)[C@H]1CCC2C3C(CC[C@@]21C)[C@@]1(C)CCC(=O)C=C1C[C@H]3Sc1ccc(NC(=O)NS(=O)(=O)c2ccc(C)cc2)cc1 (stereo partly drawn) | 14.7 µM | 34.8 µM | 22.1 µM | 37 µM | 1.5 | 0.6 | 38.2 µM | 1.1 | 33.4 µM | 0.7 | 0.6 | 1.7 | 0.5 |  |  |  |  |  |  | 
CC(=O)C1CCC2C3C(CC[C@]12C)[C@@]1(C)CCC(=O)C=C1C[C@H]3Sc1ccc(NC(=O)NCCCl)cc1 (stereo partly drawn) | 0.6 µM | 0.8 µM | 3.2 µM | 0.7 µM | 40.5 | 23.5 | 7.3 µM | 60.2 | 0.9 µM | 3.6 | 3.2 | 2.2 | 22.5 |  |  |  |  |  |  | 
CC(=O)C1CC[C@H]2[C@@H]3[C@H](Sc4ccc(NC(=O)N[C@H](C)c5ccccc5)cc4)CC4=CC(=O)CC[C@]4(C)[C@H]3CC[C@]12C (stereo partly drawn) |  |  |  |  |  |  |  |  |  |  |  |  |  | 0.7 µM |  |  |  |  |  | 
CCNC(=O)Nc1ccc(S[C@@H]2CC3=CC(=O)CC[C@]3(C)C3CC[C@]4(C)C(C(C)=O)CCC4C32)cc1 (stereo partly drawn) | 0.7 µM | 1.3 µM |  | 1 µM | 31.3 | 14 |  |  | 1.5 µM |  | >20 |  | 14.2 |  | >13.3 | > 20 µM | > 20 µM | 42.7 |  | 
CC(=O)[C@H]1CCC2C3C(CC[C@@]21C)[C@@]1(C)CCC(=O)C=C1C[C@H]3Sc1ccc(NC(=O)N[C@H](C)c2ccccc2)cc1 (stereo partly drawn) | 0.6 µM | 0.8 µM |  | 0.9 µM | 37.2 | 28.2 |  | 44.8 | 0.7 µM |  |  |  | 24.5 |  | >28.6 | > 20 µM | > 20 µM |  | >22.2 | 
COc1ccc(CCN(C)CCCC(C#N)(c2ccc(OC)c(OC)c2)C(C)C)cc1OC (stereo not drawn) | 2.4 µM | 1.2 µM | 65.8 µM | 4.1 µM |  |  | 63.4 µM |  |  |  |  |  |  |  |  |  |  |  |  | 
C/C=C/C[C@@H](C)[C@@H](O)[C@H]1C(=O)N[C@@H](CC)C(=O)N(C)CC(=O)N(C)[C@@H](CC(C)C)C(=O)N[C@@H](C(C)C)C(=O)N(C)[C@@H](CC(C)C)C(=O)N[C@@H](C)C(=O)N[C@H](C)C(=O)N(C)[C@@H](CC(C)C)C(=O)N(C)[C@@H](CC(C)C)C(=O)N(C)[C@@H](C(C)C)C(=O)N1C [CYCLOSPORINE] | 0.5 µM |  |  |  |  |  |  |  |  |  |  |  |  |  |  |  |  |  |  | 
CC(=O)[C@H]1CC[C@H]2[C@@H]3CCC4=CC(=O)CC[C@]4(C)[C@H]3CC[C@]12C [PROGESTERONE] |  | 18.7 µM | 27.4 µM | 42.2 µM |  |  | 36.4 µM |  | 21 µM |  |  |  |  |  |  |  |  |  |  | 22.3 µM
